In PMC2885802 (Current radiopharmaceuticals, 2010):

Experiments:
[1] = guanidino group of IAC; ref not given; cited from earlier work
αvβ3 = αvβ3 antagonist; not measured here, no ref given; cited from earlier work
[2] = system: receptor-positive M21 human melanoma xenografts; test: Biodistribution study in nude mice bearing M21 xenografts; assay type: in vivo; conditions: for tumor uptake with co-injection of antagonist: co-injection of 200 μg unlabeled IA; for tumor uptake: 1 h after i.v. injection; for excretion route: inferred from whole-body retention
Procedure, shortened: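 Athymic nude mice carried s.c. right-flank xenografts from 3 × 10^6 M21 cells (grown in RPMI 1640, 10% FBS, 1% penicillin-streptomycin, 5% CO2). At about 200 mm3 tumor size, mice received i.v. 99mTc-labeled test compound (6.25 μCi, 0.231 MBq/6 pmol in PBS with 1% BSA). They were euthanized at set times for tissue %ID/g and tumor-to-organ ratios; n=4~15 per time point.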

Stability in PBS = assay type: physicochemical; conditions: 18-h period of incubation
human integrin αvβ3 = human integrin αvβ3 (Homo sapiens, UniProt P05106+P06756); test: Receptor-binding assay; conditions: 0.8 μM αvβ3, 37 °C, 3 hrs, n = 4
human integrin αvβ3, sequence (P06756 31-889 limits assumed): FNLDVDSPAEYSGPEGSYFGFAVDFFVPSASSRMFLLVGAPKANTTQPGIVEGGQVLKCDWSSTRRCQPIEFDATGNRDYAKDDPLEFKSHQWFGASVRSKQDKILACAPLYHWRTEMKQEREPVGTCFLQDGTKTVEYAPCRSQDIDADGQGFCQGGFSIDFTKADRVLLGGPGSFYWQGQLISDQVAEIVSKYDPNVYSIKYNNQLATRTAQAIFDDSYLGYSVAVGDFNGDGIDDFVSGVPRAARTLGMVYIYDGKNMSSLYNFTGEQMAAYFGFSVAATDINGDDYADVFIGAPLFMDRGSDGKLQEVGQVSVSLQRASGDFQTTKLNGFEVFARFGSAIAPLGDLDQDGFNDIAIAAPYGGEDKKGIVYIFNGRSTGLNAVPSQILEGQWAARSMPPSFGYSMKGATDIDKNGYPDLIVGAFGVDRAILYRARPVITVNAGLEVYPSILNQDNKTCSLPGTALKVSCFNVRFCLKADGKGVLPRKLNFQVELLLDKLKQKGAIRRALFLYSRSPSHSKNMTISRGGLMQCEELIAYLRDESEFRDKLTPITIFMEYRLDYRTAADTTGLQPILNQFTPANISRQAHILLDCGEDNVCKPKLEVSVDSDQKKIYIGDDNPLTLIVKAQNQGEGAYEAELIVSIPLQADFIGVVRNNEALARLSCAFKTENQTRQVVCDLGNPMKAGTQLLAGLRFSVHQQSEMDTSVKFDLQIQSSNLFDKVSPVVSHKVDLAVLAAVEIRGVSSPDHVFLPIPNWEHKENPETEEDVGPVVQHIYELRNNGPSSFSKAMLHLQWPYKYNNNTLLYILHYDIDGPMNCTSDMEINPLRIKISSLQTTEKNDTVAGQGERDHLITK
human integrin αvβ3, sequence (P06756 891-1048 partner limits assumed): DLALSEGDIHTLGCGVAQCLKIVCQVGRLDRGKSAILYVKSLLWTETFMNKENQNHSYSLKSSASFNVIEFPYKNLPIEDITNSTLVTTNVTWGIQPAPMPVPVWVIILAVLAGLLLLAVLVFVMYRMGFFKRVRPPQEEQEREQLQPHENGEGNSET
human integrin αvβ3, sequence (P05106 27-788): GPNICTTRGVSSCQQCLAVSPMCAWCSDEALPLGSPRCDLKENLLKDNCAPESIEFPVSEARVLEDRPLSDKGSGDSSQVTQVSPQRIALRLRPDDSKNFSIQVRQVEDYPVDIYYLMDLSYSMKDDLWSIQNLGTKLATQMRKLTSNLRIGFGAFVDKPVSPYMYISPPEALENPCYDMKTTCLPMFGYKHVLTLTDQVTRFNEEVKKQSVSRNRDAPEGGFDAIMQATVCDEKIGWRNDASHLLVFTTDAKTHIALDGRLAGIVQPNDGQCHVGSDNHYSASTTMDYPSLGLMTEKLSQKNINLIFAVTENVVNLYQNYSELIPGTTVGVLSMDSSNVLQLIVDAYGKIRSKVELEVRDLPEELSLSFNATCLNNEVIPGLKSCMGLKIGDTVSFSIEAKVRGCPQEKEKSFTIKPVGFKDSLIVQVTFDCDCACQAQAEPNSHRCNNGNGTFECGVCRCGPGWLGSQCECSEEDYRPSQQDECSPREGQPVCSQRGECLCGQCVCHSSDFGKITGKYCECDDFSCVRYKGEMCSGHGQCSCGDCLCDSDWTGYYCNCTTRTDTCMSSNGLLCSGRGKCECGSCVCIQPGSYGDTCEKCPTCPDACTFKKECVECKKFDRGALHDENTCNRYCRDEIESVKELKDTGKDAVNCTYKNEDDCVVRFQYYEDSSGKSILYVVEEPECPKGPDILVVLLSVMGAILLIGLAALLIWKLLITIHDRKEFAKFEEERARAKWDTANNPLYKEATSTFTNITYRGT
Procedure, shortened: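 Purified 99mTc-labeled test compound (1.1×10^6 cpm, <2.5 pmol) was incubated with 2.6 to 51.2 pmol human integrin αvβ3 in PBS pH 7.2 at 37 °C for 3 hrs. Non-specific binding was taken with a 250-fold molar excess of unlabeled antagonist. Bound (7 min) and free (15 min) label were separated by size-exclusion HPLC (TSK G3000SWXL).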

[3] = Stability study in mouse serum; assay type: in vitro ADME; conditions: 37 °C; for % of 99mTc radioactivity associated with 99mTcO4−1: mouse serum, 18 h; for % intact when incubated in serum: 18 hrs
Procedure, shortened: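 Purified 99mTc-labeled test compound (116 μCi, 4.29 MBq) was added to mouse serum containing 0.04% sodium azide, buffered with sodium phosphate pH 7.2, and held at 37 °C. Timed aliquots went to size-exclusion HPLC (TSK G3000SWXL; 0.067 M sodium phosphate/0.10 M KCl, pH 6.8; 1.0 ml/min) with UV and online radioactivity detection. Intact, protein-bound and 99mTcO4− fractions were measured; N ≥ 3.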

## CC(C)(CN)CNC(=O)NCCS(=O)(=O)N[C@@H](CNC(=O)c1ccc(OCCNC2=NCCCN2)cc1)C(=O)O.Cl [IAC, 4-[2-(3,4,5,6-tetrahydropyrimidin-2-ylamino)-ethyloxy]benzoyl-2-(S)-[N-(3-aminoneopenta-1-carbamyl)]-aminoethylsulfonylamino-β-alanine hydrochloride]
[1]
  pKa: ~ 12
αvβ3
  IC50: 2.94 nM

## ^99mTc EDDA2/HYNIC-IAC [P1]
[2]; 4-h period
  tumor uptake value over time: remained relatively unchanged
[2]; 0.3 h
  Tumor-to-organ ratio, Blood: 0.90±0.20
  Tumor-to-organ ratio, Bone: 1.29±0.23
  Tumor-to-organ ratio, Heart: 1.91±0.43
  Tumor-to-organ ratio, Intestine: 0.66±0.07
  Tumor-to-organ ratio, Kidney: 0.51±0.12
  Tumor-to-organ ratio, Liver: 0.72±0.12
  Tumor-to-organ ratio, Lung: 0.72±0.10
  Tumor-to-organ ratio, Muscle: 3.04±0.68
  Tumor-to-organ ratio, Spleen: 0.71±0.07
  Tumor-to-organ ratio, Stomach: 0.54±0.13
[2]; 1 h
  Tumor-to-organ ratio, Blood: 1.38±0.48
  Tumor-to-organ ratio, Bone: 2.12±1.17
  Tumor-to-organ ratio, Heart: 2.48±0.75
  Tumor-to-organ ratio, Intestine: 0.60±0.19
  Tumor-to-organ ratio, Kidney: 0.75±0.28
  Tumor-to-organ ratio, Liver: 0.89±0.27
  Tumor-to-organ ratio, Lung: 1.19±0.43
  Tumor-to-organ ratio, Muscle: 6.11±1.80
  Tumor-to-organ ratio, Spleen: 1.36±0.38
  Tumor-to-organ ratio, Stomach: 0.40±0.20
  whole-body retention: 39.58 ± 2.91 % ID
  tumor uptake with co-injection of antagonist: 0.68 ± 0.06 % ID/g
[2]; 1 h, 0, 10 and 200 μg unlabeled IA
  effect of unlabeled IA co-injection on tumor uptake: blocked by unlabeled IA in a concentration dependent manner
[2]
  tumor uptake: 3.17±0.52 % ID/g
  excretion route: excreted primarily via the renal system
[2]; 2 h
  Tumor-to-organ ratio, Blood: 2.19±0.18
  Tumor-to-organ ratio, Bone: 2.46±0.19
  Tumor-to-organ ratio, Heart: 3.23±0.48
  Tumor-to-organ ratio, Intestine: 0.57±0.07
  Tumor-to-organ ratio, Kidney: 0.85±0.08
  Tumor-to-organ ratio, Liver: 1.02±0.12
  Tumor-to-organ ratio, Lung: 1.50±0.09
  Tumor-to-organ ratio, Muscle: 4.68±0.31
  Tumor-to-organ ratio, Spleen: 1.30±0.12
  Tumor-to-organ ratio, Stomach: 0.43±0.11
[2]; 4 h
  Tumor-to-organ ratio, Blood: 17.11±5.18
  Tumor-to-organ ratio, Bone: 4.78±1.07
  Tumor-to-organ ratio, Heart: 7.62±1.99
  Tumor-to-organ ratio, Intestine: 0.46±0.15
  Tumor-to-organ ratio, Kidney: 1.22±0.32
  Tumor-to-organ ratio, Liver: 1.59±0.72
  Tumor-to-organ ratio, Lung: 2.47±0.49
  Tumor-to-organ ratio, Muscle: 7.84±1.78
  Tumor-to-organ ratio, Spleen: 2.83±0.81
  Tumor-to-organ ratio, Stomach: 1.53±0.80
  whole-body retention: 27.25 ± 3.67 % ID
Stability in PBS
  stability in PBS: stable
Human integrin αvβ3
  receptor-bindability (% bound to αvβ3): 78.02 ± 13.48%
[3]
  % of 99mTc radioactivity associated with 99mTcO4−1: 3%
  % intact when incubated in serum: 84%

## ^99mTc PDA (tricin)/HYNIC-IAC [P2]
[2]; 4-h period
  accumulation in liver and intestine compared with P1: significantly higher accumulation
[2]; 1 h
  Tumor-to-organ ratio, Blood: 1.83±0.16
  Tumor-to-organ ratio, Bone: 1.48±0.37
  Tumor-to-organ ratio, Heart: 2.64±0.36
  Tumor-to-organ ratio, Intestine: 0.15±0.01
  Tumor-to-organ ratio, Kidney: 0.62±0.05
  Tumor-to-organ ratio, Liver: 0.46±0.27
  Tumor-to-organ ratio, Lung: 0.83±0.22
  Tumor-to-organ ratio, Muscle: 3.85±1.64
  Tumor-to-organ ratio, Spleen: 1.09±0.15
  Tumor-to-organ ratio, Stomach: 0.40±0.12
  whole-body retention: 57.84 ± 5.15 % ID
  tumor uptake with co-injection of antagonist: 0.96 ± 0.30 % ID/g
[2]
  tumor uptake: 2.13±0.17 % ID/g
  excretion route: excreted to a larger extent via the hepatobiliary system
[2]; 2 h
  Tumor-to-organ ratio, Blood: 2.58±0.25
  Tumor-to-organ ratio, Bone: 2.73±0.54
  Tumor-to-organ ratio, Heart: 3.85±0.57
  Tumor-to-organ ratio, Intestine: 0.11±0.02
  Tumor-to-organ ratio, Kidney: 0.81±0.07
  Tumor-to-organ ratio, Liver: 0.45±0.30
  Tumor-to-organ ratio, Lung: 1.34±0.51
  Tumor-to-organ ratio, Muscle: 5.75±1.56
  Tumor-to-organ ratio, Spleen: 1.95±0.27
  Tumor-to-organ ratio, Stomach: 0.29±0.09
[2]; 4 h
  Tumor-to-organ ratio, Blood: 3.15±0.25
  Tumor-to-organ ratio, Bone: 3.76±1.36
  Tumor-to-organ ratio, Heart: 3.88±0.90
  Tumor-to-organ ratio, Intestine: 0.07±0.00
  Tumor-to-organ ratio, Kidney: 0.78±0.04
  Tumor-to-organ ratio, Liver: 0.40±0.17
  Tumor-to-organ ratio, Lung: 2.71±0.95
  Tumor-to-organ ratio, Muscle: 6.33±1.57
  Tumor-to-organ ratio, Spleen: 1.54±0.40
  Tumor-to-organ ratio, Stomach: 0.27±0.05
  whole-body retention: 54.04 ± 3.57 % ID
[2]; 4 h relative to 1 h
  radioactivity at 1 h remained in the tumor at 4 h: 62%
Stability in PBS
  stability in PBS: stable
Human integrin αvβ3
  receptor-bindability (% bound to αvβ3): 51.05 ± 14.05%
[3]
  % of 99mTc radioactivity associated with 99mTcO4−1: 9%
  % intact when incubated in serum: 77%
